{
  "source": "ChEMBL document CHEMBL1156459",
  "about": "“Discovery of a small molecule antagonist of the parathyroid hormone receptor by using an N-terminal parathyroid hormone peptide probe” (Proc Natl Acad Sci U S A, 2007)",
  "key": {"[1]": {"target": "T1, Parathyroid hormone/parathyroid hormone-related peptide receptor (Homo sapiens, UniProt Q03431)", "T1 sequence (Q03431 whole entry)": "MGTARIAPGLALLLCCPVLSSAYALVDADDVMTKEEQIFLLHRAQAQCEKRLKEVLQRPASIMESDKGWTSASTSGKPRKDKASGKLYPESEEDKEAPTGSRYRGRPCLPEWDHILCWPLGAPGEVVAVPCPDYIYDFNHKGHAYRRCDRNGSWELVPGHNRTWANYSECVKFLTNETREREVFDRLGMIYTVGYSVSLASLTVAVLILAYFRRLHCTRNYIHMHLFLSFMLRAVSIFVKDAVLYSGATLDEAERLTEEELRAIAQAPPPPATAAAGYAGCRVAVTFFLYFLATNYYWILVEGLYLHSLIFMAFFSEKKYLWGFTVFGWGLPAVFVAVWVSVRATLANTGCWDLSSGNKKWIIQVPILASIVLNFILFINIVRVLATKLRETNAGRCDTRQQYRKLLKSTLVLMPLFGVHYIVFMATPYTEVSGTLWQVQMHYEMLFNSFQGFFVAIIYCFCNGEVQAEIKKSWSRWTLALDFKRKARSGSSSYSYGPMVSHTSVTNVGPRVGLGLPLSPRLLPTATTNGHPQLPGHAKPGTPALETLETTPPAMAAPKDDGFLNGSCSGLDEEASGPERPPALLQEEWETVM", "assay": "Activity at human PTH/PTH-related peptide receptor expressed in SAOS2 cells assessed as cAMP formation", "format": "functional, cell-based, SAOS-2", "how_it_was_run": "(§1)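 Nonconfluent cells grown at 37°C in DMEM with 10% FBS, refed 12–24 h before assay. Rinsed with warm PBS, detached with prewarmed EDTA (37°C, 5–10 min), spun at 300 × g for 5 min. Resuspended in HBSS/5 mM Hepes/0.1% BSA/0.5 mM IBMX, pH 7.4. cAMP read by AlphaScreen.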"}, "[2]": {"target": "T1, Parathyroid hormone/parathyroid hormone-related peptide receptor", "assay": "Displacement of [125I]DPC-AJ1951 from PTH/PTH-related peptide receptor expressed in HKRK-B28 cells", "format": "cell-based", "how_it_was_run": "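Whole HKRK-B28 cells plated at 30,000/well and incubated overnight at 37°C, 5% CO2. Incubated 3 h at room temperature, washed three times, bound radioactivity counted by scintillation.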"}, "[3]": {"target": "T1, Parathyroid hormone/parathyroid hormone-related peptide receptor", "assay": "Activity at human PTH/PTH-related peptide receptor expressed in HEK293 cells assessed as induction of luciferase activity by CRE-luciferase reporter assay", "format": "functional, cell-based"}, "[4]": {"target": "T2, Parathyroid hormone/parathyroid hormone-related peptide receptor (Rattus norvegicus, UniProt P25961)", "T2 sequence (P25961 whole entry)": "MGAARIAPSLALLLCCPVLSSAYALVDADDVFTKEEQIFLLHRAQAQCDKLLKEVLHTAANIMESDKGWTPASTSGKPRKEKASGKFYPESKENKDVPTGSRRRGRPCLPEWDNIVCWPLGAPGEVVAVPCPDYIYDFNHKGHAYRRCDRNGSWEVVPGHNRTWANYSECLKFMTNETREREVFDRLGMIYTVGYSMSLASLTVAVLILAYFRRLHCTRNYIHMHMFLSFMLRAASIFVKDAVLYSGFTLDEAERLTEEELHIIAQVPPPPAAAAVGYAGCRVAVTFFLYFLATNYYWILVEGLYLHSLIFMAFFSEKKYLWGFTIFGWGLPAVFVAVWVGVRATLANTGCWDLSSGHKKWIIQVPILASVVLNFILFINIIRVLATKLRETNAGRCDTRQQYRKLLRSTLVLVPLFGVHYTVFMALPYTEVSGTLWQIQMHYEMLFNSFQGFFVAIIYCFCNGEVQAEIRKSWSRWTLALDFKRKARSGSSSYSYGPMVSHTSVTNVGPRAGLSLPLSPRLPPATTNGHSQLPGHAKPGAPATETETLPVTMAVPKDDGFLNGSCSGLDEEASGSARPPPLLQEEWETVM", "assay": "Activity at rat PTH/PTH-related peptide receptor expressed in rat UMR106 cells assessed as cAMP formation", "format": "functional, cell-based", "how_it_was_run": "as §1"}, "Mus musculus": {"organism": "Mus musculus", "assay": "Inhibition of bone mineralization in embryonic mouse metatarsal", "format": "functional"}},
  "note": "pEC50, pIC50: −log10 of the molar value. Calls of active or inactive are those of the source. The calls are words filed in the database; no cut-off is given here. Square brackets hold non-standard residues; d marks the D form. Peptide text beside a SMILES is read from it. * marks the point of attachment. X1 = O=C(c1ccccc1-c1c2ccc(=O)cc-2oc2cc(O)ccc12)*; hArg = N=C(N)NCCCC[C@H](N)C(=O)O; Nle = CCCC[C@H](N)C(=O)O; Aib = CC(C)(N)C(=O)O",
  "data": [
    {"smiles": "CCCC[C@H](NC(=O)[C@H](CC(C)C)NC(=O)[C@H](CCC(N)=O)NC(=O)[C@@H](NC(=O)[C@H](CCC(=O)O)NC(=O)C(C)(C)NC(=O)[C@@H](NC(=O)C(C)(C)N)C(C)C)[C@@H](C)CC)C(=O)N[C@@H](Cc1cnc[nH]1)C(=O)N[C@@H](CCC(N)=O)C(=O)N[C@@H](CCCN=C(N)N)C(=O)N[C@@H](C)C(=O)N[C@@H](CCCCN)C(=O)N[C@@H](Cc1ccc(O)cc1)C(=O)N[C@@H](CCCCNC(=O)c1ccccc1-c1c2ccc(=O)cc-2oc2cc(O)ccc12)C(N)=O", "note": "(H-[Aib]V[Aib]EIQL[Nle]HQRAKYK(X1)-NH2)", "values": [
      {"measurement": "pEC50", "setting": "[1]", "result": 7.70},
      {"measurement": "pIC50", "setting": "[2]", "result": 7.01},
      {"measurement": "pEC50", "setting": "[3]", "result": 8.96}
    ]},
    {"smiles": "CCCC[C@H](NC(=O)[C@H](CC(C)C)NC(=O)[C@H](CCC(N)=O)NC(=O)[C@@H](NC(=O)[C@H](CCC(=O)O)NC(=O)[C@H](C)NC(=O)[C@@H](NC(=O)[C@H](C)N)C(C)C)[C@@H](C)CC)C(=O)N[C@@H](Cc1cnc[nH]1)C(=O)N[C@@H](CCC(N)=O)C(=O)N[C@@H](CCCCNC(=N)N)C(=O)N[C@@H](C)C(=O)N[C@@H](CCCCN)C(=O)N[C@@H](Cc1c[nH]c2ccccc12)C(=O)N[C@@H](Cc1ccc(O)cc1)C(N)=O", "note": "(H-AVAEIQL[Nle]HQ[hArg]AKWY-NH2)", "values": [
      {"measurement": "pEC50", "setting": "[1]", "result": 5.84},
      {"measurement": "pIC50", "setting": "[2]", "result": 5.66},
      {"measurement": "pEC50", "setting": "[3]", "result": 7.59},
      {"measurement": "pEC50", "setting": "[4]", "result": 6.89}
    ]},
    {"smiles": "CC[C@H](C)[C@H](NC(=O)[C@H](CCC(=O)O)NC(=O)[C@H](C)NC(=O)[C@@H](NC(=O)[C@H](C)N)C(C)C)C(=O)N[C@@H](CCC(N)=O)C(=O)N[C@@H](CC(C)C)C(=O)N[C@@H](CCSC)C(=O)N[C@@H](Cc1cnc[nH]1)C(=O)N[C@@H](CCC(N)=O)C(=O)N[C@@H](CCCCNC(=N)N)C(=O)N[C@@H](C)C(=O)N[C@@H](CCCCN)C(=O)N[C@@H](Cc1c[nH]c2ccccc12)C(=O)N[C@@H](CCCCNC(=O)c1ccccc1-c1c2ccc(=O)cc-2oc2cc(O)ccc12)C(N)=O", "note": "(H-AVAEIQLMHQ[hArg]AKWK(X1)-NH2)", "values": [
      {"measurement": "pEC50", "setting": "[1]", "result": 6.00},
      {"measurement": "pIC50", "setting": "[2]", "result": 4.99},
      {"measurement": "pEC50", "setting": "[3]", "result": 7.28},
      {"measurement": "pEC50", "setting": "[4]", "result": 6.60}
    ]},
    {"smiles": "CC[C@H](C)[C@H](NC(=O)[C@H](CCC(=O)O)NC(=O)C(C)(C)NC(=O)[C@@H](NC(=O)C(C)(C)N)C(C)C)C(=O)N[C@@H](CCC(N)=O)C(=O)N[C@@H](CC(C)C)C(=O)N[C@@H](CCSC)C(=O)N[C@@H](Cc1cnc[nH]1)C(=O)N[C@@H](CCC(N)=O)C(=O)N[C@@H](CCCCNC(=N)N)C(=O)N[C@@H](C)C(=O)N[C@@H](CCCCN)C(=O)N[C@@H](Cc1c[nH]c2ccccc12)C(=O)O", "note": "(H-[Aib]V[Aib]EIQLMHQ[hArg]AKW-OH)", "values": [
      {"measurement": "Activity", "setting": "Mus musculus", "result": "Active"}
    ]},
    {"smiles": "CCCC[C@H](NC(=O)[C@H](CC(C)C)NC(=O)[C@H](CCC(N)=O)NC(=O)[C@@H](NC(=O)[C@H](CCC(=O)O)NC(=O)C(C)(C)NC(=O)[C@@H](NC(=O)C(C)(C)N)C(C)C)[C@@H](C)CC)C(=O)N[C@@H](Cc1cnc[nH]1)C(=O)N[C@@H](CCC(N)=O)C(=O)N[C@@H](CCCCN=C(N)N)C(=O)N[C@@H](C)C(=O)N[C@@H](CCCCN)C(=O)N[C@@H](Cc1ccc(O)cc1)C(N)=O", "note": "(H-[Aib]V[Aib]EIQL[Nle]HQ[hArg]AKY-NH2)", "values": [
      {"measurement": "pIC50", "setting": "[2]", "result": 8.14},
      {"measurement": "pEC50", "setting": "[3]", "result": 10.22}
    ]},
    {"smiles": "CCCC[C@H](NC(=O)[C@H](CC(C)C)NC(=O)[C@H](CCC(N)=O)NC(=O)[C@@H](NC(=O)[C@H](CCC(=O)O)NC(=O)[C@H](C)NC(=O)[C@@H](NC(=O)[C@H](C)N)C(C)C)[C@@H](C)CC)C(=O)N[C@@H](Cc1cnc[nH]1)C(=O)N[C@@H](CCC(N)=O)C(=O)N[C@@H](CCCCNC(=N)N)C(=O)N[C@@H](C)C(=O)N[C@@H](CCCCN)C(=O)N[C@@H](Cc1ccc(O)cc1)C(N)=O", "note": "(H-AVAEIQL[Nle]HQ[hArg]AKY-NH2)", "values": [
      {"measurement": "pEC50", "setting": "[1]", "result": 5.84},
      {"measurement": "pIC50", "setting": "[2]", "result": 4.98},
      {"measurement": "pEC50", "setting": "[3]", "result": 7.89},
      {"measurement": "pEC50", "setting": "[4]", "result": 6.46}
    ]},
    {"smiles": "CC[C@H](C)[C@H](NC(=O)[C@H](CCC(=O)O)NC(=O)[C@H](C)NC(=O)[C@@H](NC(=O)[C@H](C)N)C(C)C)C(=O)N[C@@H](CCC(N)=O)C(=O)N[C@@H](CC(C)C)C(=O)N[C@@H](CCSC)C(=O)N[C@@H](Cc1cnc[nH]1)C(=O)N[C@@H](CCC(N)=O)C(=O)N[C@@H](CCCCN=C(N)N)C(=O)N[C@@H](C)C(=O)N[C@@H](CCCCN)C(=O)N[C@@H](Cc1c[nH]c2ccccc12)C(N)=O", "note": "(H-AVAEIQLMHQ[hArg]AKW-NH2)", "values": [
      {"measurement": "pEC50", "setting": "[1]", "result": 6.10},
      {"measurement": "pIC50", "setting": "[2]", "result": 4.98},
      {"measurement": "pEC50", "setting": "[3]", "result": 7.49},
      {"measurement": "pEC50", "setting": "[4]", "result": 6.81}
    ]},
    {"smiles": "CCCC[C@H](NC(=O)[C@H](CC(C)C)NC(=O)[C@H](CCC(N)=O)NC(=O)[C@@H](NC(=O)[C@H](CCC(=O)O)NC(=O)C(C)(C)NC(=O)[C@@H](NC(=O)C(C)(C)N)C(C)C)[C@@H](C)CC)C(=O)N[C@@H](Cc1cnc[nH]1)C(=O)N[C@@H](CCC(N)=O)C(=O)N[C@@H](CCCNC(=N)N)C(=O)N[C@@H](C)C(=O)N[C@@H](CCCCNC(=O)c1ccccc1-c1c2ccc(=O)cc-2oc2cc(O)ccc12)C(=O)N[C@@H](Cc1ccc(O)cc1)C(N)=O", "note": "(H-[Aib]V[Aib]EIQL[Nle]HQRAK(X1)Y-NH2)", "values": [
      {"measurement": "pEC50", "setting": "[1]", "result": 8.14},
      {"measurement": "pIC50", "setting": "[2]", "result": 7.87},
      {"measurement": "pEC50", "setting": "[3]", "result": 9.04}
    ]}
  ]
}
